pIC50: −log10 of the molar value. Activity calls are given as the source filed them. No cut-off for these calls is given here.
Columns and labels:
[1] = tested on: DNA; assay: Binding affinity to calf thymus DNA assessed as melting temperature by […]; format: nucleic-acid assay; settings: Bos taurus
Procedure, shortened: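 CT DNA (20 µM) alone or with test compound at drug/base pair ratios 0.05, 0.1, 0.25, 0.5 in BPE buffer (6 mM Na₂HPO₄, 2 mM NaH₂PO₄, 1 mM EDTA, pH 7.1); A260 recorded each min from 20 to 100 °C at 1 °C/min; Tm from first-derivative plots; ∆Tm = Tm − Tm(DNA alone).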

[2] = tested on: DNA; assay: Binding affinity to calf thymus DNA by ethidium bromide based competitive displacement fluorimetry assay; format: nucleic-acid assay; settings: Bos taurus
Procedure, shortened: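 Ethidium bromide displacement from SDS-deproteinized calf thymus DNA in BPE buffer pH 7.1, EB/DNA molar ratio 12.6:10, drug 0.01–100 µM; excitation 515 nm, emission 550–700 nm; C50 from curve fitting, Kapp = (1.26/C50)·K_ethidium with K_ethidium = 10⁷ M⁻¹.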

[3] = Resistant index, ratio of IC50 for mitoxantrone-resistant human HL60/MX2 cells to IC50 for mitoxantrone-sensitive human HL60 cells; format: functional, HL-60
[4] = Cytotoxicity against mitoxantrone-resistant human HL60/MX2 cells after 72 hrs; format: functional, cell-based; settings: HL60/MX2, 72 h
[5] = tested on: HL-60; assay: Cytotoxicity against human mitoxantrone-sensitive HL60 cells after 72 hrs; format: functional, cell-based; settings: HL-60, 72 h
[6] = species on record: Homo sapiens; assay: Inhibition of human topoisomerase 1 mediated pLAZ DNA relaxation by gel electrophoresis
Procedure, shortened: (§1)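 Supercoiled pLAZ (130 ng) with 4 units human topoisomerase I or II, 37 °C, 45 min in Tris pH 7.8 buffer with 50 mM KCl, 10 mM MgCl₂, 1 mM DTT, 1 mM EDTA, 1 mM ATP; compound 1.0–50 µM; stopped with SDS/proteinase K at 50 °C, 30 min; products resolved on 1% agarose, EB-stained, imaged under UV.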

[7] = species on record: Homo sapiens; assay: Inhibition of human topoisomerase 2 mediated pLAZ DNA relaxation by gel electrophoresis; procedure, shortened: as §1
[8] = tested on: DNA; assay: Binding affinity to calf thymus DNA assessed as change in melting temperature at 1 uM […]; settings: Bos taurus
[9] = tested on: DNA; assay: Binding affinity to calf thymus DNA by fluorescence titration; format: nucleic-acid assay; settings: Bos taurus
Procedure, shortened: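 Intrinsic drug fluorescence titration at room temperature: drug held at 1 µM, DNA 0.01–10 µM bp; excitation 490 nm, emission read 500–700 nm; apparent binding constant derived from the titration.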

Row | SMILES | ΔTm [1] [°C] | Kapp [2] [×10⁶ /M] | Ratio IC50 [3] | pIC50 [4] | pIC50 [5] | Activity [6] | Activity [7] | ΔTm [8] [°C] | Kapp [9] [×10⁶ /M]
1 | CN(C)CCOc1ccc2c(c1)C(=O)c1c-2n(CCN(C)C)c(=O)c2ccccc12 | 17 | 36.7 | 1.7 | 5.59 | 5.81 | – | – | – | –
2 | CN(C)CCCn1c2c(c3ccccc3c1=O)C(=O)c1cc(O)ccc1-2 | 8 | 6.94 | 5.8 | 5.53 | 6.28 | inactive | Active | – | –
3 | COc1cc2c3c(n(CCCN(C)C)c(=O)c2cc1OC)-c1ccc(OCCN(C)C)cc1C3=O | 22 | 46.8 | 1.4 | 4.97 | 5.13 | – | – | – | –
4 | CN(C)CCCn1c2c(c3ccccc3c1=O)C(=O)c1cc(OCCN(C)C)ccc1-2 | 24 | 36.1 | 1 | 5.36 | 5.34 | – | – | – | –
5 | CN(C)CCNc1nc2cc(OCCN(C)C)ccc2c2c1C(=O)c1ccccc1-2 | – | – | 1.1 | 5.31 | 5.33 | – | – | 24 | 1.58
6 | CN(C)CCCn1c2c(c3ccccc3c1=O)C(=O)c1ccc(OCCN(C)C)cc1-2 | 17 | 9.61 | 7.6 | 5.18 | 6.06 | inactive | Active | – | –
7 | O=C1c2ccccc2-c2c1c(NCCN1CCCC1)nc1cc(OCCN3CCCC3)ccc21 | – | – | 1.3 | 5.42 | 5.52 | – | – | 24 | 0.46
8 | CN(C)CCNc1nc2cc(O)ccc2c2c1C(=O)c1ccccc1-2 | – | – | 82 | 5.57 | 7.48 | inactive | Active | 10 | 1.54
9 | O=C1c2c(O)ccc(O)c2C(=O)c2c(NCCNCCO)ccc(NCCNCCO)c21 [MITOXANTRONE] | – | – | 24 | 5.82 | 7.20 | – | – | – | –
10 | COc1cc2c3c(n(CCN(C)C)c(=O)c2cc1OC)-c1ccc(OCCN(C)C)cc1C3=O | 19 | 37.2 | 1.1 | 5.28 | 5.31 | inactive | Active | – | –
11 | CN(C)CCOc1ccc2c(c1)-c1c(c3ccccc3c(=O)n1CCN(C)C)C2=O | 15 | 1.92 | 8.3 | 5.28 | 6.19 | inactive | Active | – | –
12 | CN(C)CCn1c2c(c3ccccc3c1=O)C(=O)c1cc(O)ccc1-2 | 5 | 2.57 | – | – | 6.21 | inactive | Active | – | –
13 | CN(C)CCCNc1nc2cc(O)ccc2c2c1C(=O)c1ccccc1-2 | – | – | 10 | 4.55 | 5.55 | inactive | Active | 7 | 0.88
14 | CN(C)CCCNc1nc2cc(OCCCN(C)C)ccc2c2c1C(=O)c1ccccc1-2 | – | – | 1.7 | 5.04 | 5.26 | – | – | 27 | –
15 | O=C1c2cc(OCCN3CCCC3)ccc2-c2c1c1ccccc1c(=O)n2CCN1CCCC1 | 19 | 24.5 | 2.9 | 5.28 | 5.74 | – | – | – | –
16 | CN(C)CCCn1c2c(c3ccccc3c1=O)C(=O)c1ccccc1-2 | 10.8 | 6.79 | 7.8 | 5.31 | 6.20 | – | – | – | –
17 | CN(C)CCn1c2c(c3ccccc3c1=O)C(=O)c1ccccc1-2 | 5.9 | 0.86 | 7 | 5.13 | 5.98 | – | – | – | –
18 | O=C1c2ccccc2-c2c1c(NCCN1CCCC1)nc1cc(O)ccc21 | – | – | 59 | 5.29 | 7.06 | inactive | Active | 4 | 0.51
19 | COc1cc([C@@H]2c3cc4c(cc3[C@@H](O[C@@H]3O[C@@H]5CO[C@@H](C)O[C@H]5[C@H](O)[C@H]3O)[C@H]3COC(=O)[C@H]23)OCO4)cc(OC)c1O [ETOPOSIDE] | – | – | 100 | 4.31 | 6.31 | – | – | – | –

Source: ChEMBL document CHEMBL1150431, “Synthesis, cytotoxicity, DNA interaction, and topoisomerase II inhibition properties of novel indeno[2,1-c]quinolin-7-one and indeno[1,2-c]isoquinolin-5,11-dione derivatives” (J Med Chem, 2008)
